Type in all cases: functional
A short description of test [1]: Antioxidant activity assessed as copper ion radical scavenging activity at 2 uM. The method in brief: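 Cu(II)-reducing test: compound in distilled water mixed 40:160 with 0.5 mM CuCl2 plus 0.75 mM neocuproine in 10 mM phosphate buffer, pH 7.4. Absorbance read at 454 nm for 1 h. Reduced Cu(I) concentration measured at 2 μM compound.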
The nature of test [2]: Metal chelating activity of the compound at 1 to 2 uM. A digest of the protocol:
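Chelation: compound mixed 1:1 with CuSO4, then calcein added. Fluorescence read at excitation 485 nm and emission 535 nm, compared with calcein-only control. Tested at 1 and 2 μM; mean ± S.D.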

Test [3] can be described thus: Antioxidant activity assessed as peroxyl radical scavenging activity at 1 to 2 uM by ORAC assay. The method in brief: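 ORAC peroxyl-radical assay at 1.0 and 2.0 μM. Fluorescein is the radical target and 20 mM AAPH the generator. Fluorescence recorded every 2 min after AAPH, relative to the initial reading. Net area under the decay curve versus blank, expressed as μM Trolox equivalents against freshly prepared Trolox standard.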

The source made the active and inactive calls. The rule behind the calls is not given here.

Consider `C[C@H](/C=C/[C@]1(O)C(C)(C)C[C@@H](O)C[C@]1(C)O)O[C@H]1O[C@@H](CO)[C@H](O)[C@@H](O)[C@@H]1O`, for which the outcome in test [1], in test [2] and in test [3] was inactive.

For `CC[C@H](CC[C@@H](C)[C@H]1CC[C@H]2[C@@H]3CC=C4C[C@@H](O[C@@H]5O[C@H](CO)[C@@H](O)[C@H](O)[C@H]5O)CC[C@]4(C)[C@H]3CC[C@]12C)C(C)C`, the result in test [1], in test [2] and in test [3] was inactive.

For the compound `CC[C@H](CC[C@@H](C)[C@H]1CC[C@H]2[C@@H]3CC=C4C[C@@H](O)CC[C@]4(C)[C@H]3CC[C@]12C)C(C)C`, the outcome in test [1], in test [2] and in test [3] was inactive.

On to `O=c1cc(-c2ccc(O[C@@H]3O[C@H](CO)[C@@H](O)[C@H](O)[C@H]3O)cc2)oc2cc(O)c([C@@H]3O[C@H](CO)[C@@H](O)[C@H](O)[C@H]3O)c(O)c12`, for which the result in test [1] and in test [2] was inactive.

As to `O=c1cc(-c2ccc(O)cc2)oc2cc(O)c([C@@H]3O[C@H](CO)[C@@H](O)[C@H](O)[C@H]3O)c(O)c12`, the result in test [1] and in test [2] was inactive.

For `C[C@H](O)/C=C/[C@@]1(O)C(C)(C)C[C@H](O)C[C@@]1(C)O`, the outcome in test [1], in test [2] and in test [3] was inactive.

For the compound `Oc1cc(O)c2c(c1)O[C@H](c1ccc(O)c(O)c1)[C@H](O)C2`, the result in test [1] and in test [3] was Active. The outcome in test [2] was inactive.

Regarding `O=c1cc(-c2ccc(O)cc2)oc2c([C@@H]3O[C@H](CO)[C@@H](O)[C@H](O)[C@H]3O[C@H]3OC[C@@](O)(CO)[C@@H]3O)c(O)cc(O)c12`, the result in test [1] and in test [2] was inactive.

As for `C[C@@H]1C[C@H](O)CC(C)(C)[C@@]1(O)CC[C@H](C)O[C@H]1O[C@@H](CO)[C@H](O)[C@@H](O)[C@@H]1O`, the outcome in test [1], in test [2] and in test [3] was inactive.

Consider `O=c1cc(-c2ccc(O)c(O)c2)oc2cc(O)c([C@@H]3O[C@H](CO)[C@@H](O)[C@H](O)[C@H]3O)c(O)c12`, for which the outcome in test [1] and in test [3] was Active. Also, the outcome in test [2] was inactive.

`COc1cc(/C=C/CO)cc(OC)c1O[C@@H]1O[C@H](CO)[C@@H](O)[C@H](O)[C@H]1O`: the outcome in test [1], in test [2] and in test [3] was inactive.

Consider `CCCCCCCCCCCCCCCCCC(=O)OC[C@H]1O[C@@H](O[C@H]2CC[C@@]3(C)C(=CC[C@H]4[C@@H]5CC[C@H]([C@H](C)CC[C@@H](CC)C(C)C)[C@@]5(C)CC[C@@H]43)C2)[C@H](O)[C@@H](O)[C@@H]1O`, for which the result in test [1], in test [2] and in test [3] was inactive.

Take `CC1=CC(=O)CC(C)(C)[C@H]1/C=C/[C@@H](C)O[C@@H]1O[C@H](CO[C@@H]2O[C@@H](CO)[C@H](O)[C@H]2O)[C@@H](O)[C@H](O)[C@H]1O`: the outcome in test [1], in test [2] and in test [3] was inactive.

For the compound `Oc1cc(O)c2c(c1)O[C@H](c1ccc(O)c(O)c1)[C@@H](O)C2`, the outcome in test [1] and in test [3] was Active. Also, the result in test [2] was inactive.
